From ChEMBL document CHEMBL1123589, “Phenylpiperazine-based radiopharmaceuticals for brain imaging. 3. Synthesis and evaluation of radioiodinated 1-alkyl-4-phenylpiperazines” (J Med Chem, 1987)

Assays:
Conditions in all cases: in vivo
[1] = test system: Rattus norvegicus; assay: The biodistribution of the [125I]-labeled compound in rats after intravenous injection was evaluated in kidney at 4.00 hrs; value ranges from. 28-0.30(ID.kg/g); assay type: ADME, organism-based
In short: (§1)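 Male Sprague-Dawley rats (250–300 g), under ether anesthesia, given 10–15 μCi of the NCA ¹²⁵I-labeled agent iv in 0.1 mL saline. Groups of N = 3 were killed at 0.25, 1 or 4 h. Blood and tissues were removed, weighed and counted in a γ-well scintillation counter. Values are mean % ID·kg/g (range).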

[2] = test system: Rattus norvegicus; assay: The biodistribution of the [125I]-labeled compound in rats after intravenous injection was evaluated in muscle at 1.00 hrs (ID.kg/g); assay type: ADME, organism-based, Muscle tissue
In short: (§2)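 Male Sprague-Dawley rats (250–300 g) under ether anesthesia given iv 0.1 mL saline containing 10–15 μCi of NCA ¹²⁵I-labeled agent (chloramine-T iodination, HPLC-purified). Groups of 3 killed at 0.25, 1 and 4 h. Blood and tissues excised, weighed and γ-counted. Values are mean (range) of % injected dose × body mass (kg) per gram of tissue.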

[3] = test system: Rattus norvegicus; assay: The biodistribution of the [125I]-labeled compound in rats after intravenous injection was evaluated in brain at 1.00 hrs; value ranges from 0.08-0.10 (ID.kg/g); assay type: ADME, organism-based
In short: (§3)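 Male Sprague-Dawley rats (250–300 g) under ether anesthesia were given an iv injection of no-carrier-added 125I-labelled agent (10–15 μCi in 0.1 mL saline). The agent was iodinated with chloramine-T in acetate buffer and purified by C-18 HPLC. Groups of N = 3 were killed at 0.25, 1 and 4 h. Blood and tissues were weighed and γ-counted. Values are % ID·kg/g, mean (range).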

[4] = test system: Rattus norvegicus; assay: The biodistribution of the [125I]-labeled compound in rats after intravenous injection was evaluated in thyroid at 0.25 hrs; value ranges from 1.44-2.04 (ID.kg/g); assay type: ADME, organism-based, Thyroid gland; in short: as §2
[5] = test system: Rattus norvegicus; assay: The biodistribution of the [125I]-labeled compound in rats after intravenous injection was evaluated in kidney at 1.00 hrs; value ranges from 0.35-0.42 (ID.kg/g); assay type: ADME, organism-based; in short: as §1
[6] = test system: Rattus norvegicus; assay: The biodistribution of the [125I]-labeled compound in rats after intravenous injection was evaluated in muscle at 4.00 hrs (ID.kg/g); assay type: ADME, organism-based, Muscle tissue; in short: as §2
[7] = test system: Rattus norvegicus; assay: The biodistribution of the [125I]-labeled compound in rats after intravenous injection was evaluated in thyroid at 4.00 hrs; value ranges from 2.64-2.80 (ID.kg/g); assay type: ADME, organism-based, Thyroid gland; in short: as §2
[8] = test system: Rattus norvegicus; assay: The biodistribution of the [125I]-labeled compound in rats after intravenous injection was evaluated in lung at 4.00 hrs; value ranges from 0.53-0.59 (ID.kg/g); assay type: ADME, organism-based; in short: as §2
[9] = test system: Rattus norvegicus; assay: The biodistribution of the [125I]-labeled compound in rats after intravenous injection was evaluated in adrenal at 0.25 hrs; value ranges from 0.84-0.91 (ID.kg/g); assay type: ADME, organism-based; in short: as §3
[10] = test system: Rattus norvegicus; assay: The biodistribution of the [125I]-labeled compound in rats after intravenous injection was evaluated in fat at 0.25 hr (ID. kg/g); assay type: ADME, organism-based, Adipose tissue; in short: as §3
[11] = test system: Rattus norvegicus; assay: The biodistribution of the [125I]-labeled compound in rats after intravenous injection was evaluated in adrenal at 1.00 hrs; value ranges from 0.78-1.46 (ID.kg/g); assay type: ADME, organism-based; in short: as §3
[12] = test system: Rattus norvegicus; assay: The biodistribution of the [125I]-labeled compound in rats after intravenous injection was evaluated in heart at 4.00 hrs; value ranges from 0.11-0.13 (ID.kg/g); assay type: ADME, organism-based; in short: as §1
[13] = test system: Rattus norvegicus; assay: The biodistribution of the [125I]-labeled compound in rats after intravenous injection was evaluated in lung at 0.25 hrs; value ranges from 1.0-1.14 (ID.kg/g); assay type: ADME, organism-based; in short: as §1
[14] = test system: Rattus norvegicus; assay: The biodistribution of the [125I]-labeled compound in rats after intravenous injection was evaluated in blood at 4.00 hrs (ID.kg/g); assay type: ADME, organism-based; in short: as §3
[15] = test system: Rattus norvegicus; assay: The biodistribution of the [125I]-labeled compound in rats after intravenous injection was evaluated in liver at 1.00 hr 0.46-0.90 (ID.kg/g); assay type: ADME, organism-based; in short: as §1
[16] = test system: Rattus norvegicus; assay: The biodistribution of the [125I]-labeled compound in rats after intravenous injection was evaluated in kidney at 0.25 hr; value ranges from 0.35-0.39 (ID.kg/g); assay type: ADME, organism-based; in short: as §1
[17] = test system: Rattus norvegicus; assay: The biodistribution of the [125I]-labeled compound in rats after intravenous injection was evaluated in brain at 4.00 hrs (ID.kg/g); assay type: ADME, organism-based; in short: as §3
[18] = test system: Rattus norvegicus; assay: The biodistribution of the [125I]-labeled compound in rats after intravenous injection was evaluated in adrenal at 4.00 hrs; value ranges from 1.09-1.22 (ID.kg/g); assay type: ADME, organism-based; in short: as §3
[19] = test system: Rattus norvegicus; assay: The biodistribution of the [125I]-labeled compound in rats after intravenous injection was evaluated in muscle at 0.25 hrs (ID.kg/g); assay type: ADME, organism-based, Muscle tissue; in short: as §2
[20] = test system: Rattus norvegicus; assay: The biodistribution of the [125I]-labeled compound in rats after intravenous injection was evaluated in brain at 0.25 hrs; value ranges from 0.10-0.16 (ID.kg/g); assay type: ADME, organism-based; in short: as §3
[21] = test system: Rattus norvegicus; assay: The biodistribution of the [125I]-labeled compound in rats after intravenous injection was evaluated in lung at 1.00 hrs; value ranges from 0.65-0.85 (ID.kg/g); assay type: ADME, organism-based; in short: as §1
[22] = test system: Rattus norvegicus; assay: The biodistribution of the [125I]-labeled compound in rats after intravenous injection was evaluated in fat at 4.00 hrs; value ranges from 0.02-0.04 (ID.kg/g); assay type: ADME, organism-based, Adipose tissue; in short: as §3
[23] = test system: Rattus norvegicus; assay: The biodistribution of the [125I]-labeled compound in rats after intravenous injection was evaluated in thyroid at 1.00 hrs; value ranges from 1.41-1.72 (ID.kg/g); assay type: ADME, organism-based, Thyroid gland; in short: as §2
[24] = test system: Rattus norvegicus; assay: The biodistribution of the [125I]-labeled compound in rats after intravenous injection was evaluated in fat at 1.00 hrs (ID.kg/g); assay type: ADME, organism-based, Adipose tissue; in short: as §3
[25] = test system: Rattus norvegicus; assay: The biodistribution of the [125I]-labeled compound in rats after intravenous injection was evaluated in blood at 0.25 hrs (ID.kg/g); assay type: ADME, organism-based; in short: as §3
[26] = test system: Rattus norvegicus; assay: The biodistribution of the [125I]-labeled compound in rats after intravenous injection was evaluated in heart at 0.25 hrs (ID.kg/g); assay type: ADME, organism-based; in short: as §3
[27] = test system: Rattus norvegicus; assay: The biodistribution of the [125I]-labeled compound in rats after intravenous injection was evaluated in liver at 4.00 hrs (ID.kg/g); assay type: ADME, organism-based; in short: as §1
[28] = test system: Rattus norvegicus; assay: The biodistribution of the [125I]-labeled compound in rats after intravenous injection was evaluated in heart at 1.00 hrs; value ranges from 0.14-0.18 (ID.kg/g); assay type: ADME, organism-based; in short: as §1
[29] = test system: Rattus norvegicus; assay: The biodistribution of the [125I]-labeled compound in rats after intravenous injection was evaluated in blood at 1.00 hrs (ID.kg/g); assay type: ADME, organism-based; in short: as §3
[30] = test system: Rattus norvegicus; assay: The biodistribution of the [125I]-labeled compound in rats after intravenous injection was evaluated in liver at 0.25 hr; value ranges from; value ranges from 0.45-0.60 (ID.kg/g); assay type: ADME, organism-based; in short: as §1

## CCCCCCN1CCN(c2ccc(I)cc2)CC1
[1]
  Biodistribution: 0.3%
[2]
  Biodistribution: 0.02 %ID·kg/g
[3]
  Biodistribution: 0.1%
[4]
  Biodistribution: 2.04%
[5]
  Biodistribution: 0.42%
[6]
  Biodistribution: 0.02 %ID·kg/g
[7]
  Biodistribution: 2.8%
[8]
  Biodistribution: 0.59%
[9]
  Biodistribution: 0.91%
[10]
  Biodistribution: 0.01 % ID·kg/g
[11]
  Biodistribution: 1.46%
[12]
  Biodistribution: 0.13%
[13]
  Biodistribution: 1.14%
[14]
  Biodistribution: 0.01 % ID·kg/g
[15]
  Biodistribution: 0.9%
[16]
  Biodistribution: 0.39%
[17]
  Biodistribution: 0.09%
[18]
  Biodistribution: 1.22%
[19]
  Biodistribution: 0.03 % ID·kg/g
[20]
  Biodistribution: 0.16%
[21]
  Biodistribution: 0.85%
[22]
  Biodistribution: 0.04%
[23]
  Biodistribution: 1.72%
[24]
  Biodistribution: 0.02 % ID·kg/g
[25]
  Biodistribution: 0.01 % ID·kg/g
[26]
  Biodistribution: 0.24%
[27]
  Biodistribution: 0.78%
[28]
  Biodistribution: 0.18%
[29]
  Biodistribution: 0.01 % ID·kg/g
[30]
  Biodistribution: 0.6%
